# From the RNAGym collection of RNA variant scans (doi:10.1038/nmeth.2970)
# B1: NELF-E aptamer (parent)
# chain: CCCAACGACUGCCGAGCGAGAUUACGCUUGAGCGCCCCACUGAGGAUGCCCACGGGCGAUUGGGGCACGG
# Variants of: B1
# Experiment: HiTS-RAP
# Conditions: with NELF-E (Drosophila)
# How it was run: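 Aptamer DNA templates bearing a T7 promoter and a ter site were sequenced on an Illumina GAIIx flowcell. T7 RNA polymerase then transcribed them in situ, and GST-Tus halted transcription over 30 minutes at 37°C. After a 30-minute room-temperature equilibration with NELF-E-mOrange at 0.064 to 1000 nM in HEPES binding buffer, clusters were imaged, using only the first binding curve. Intensities normalised to sequencing intensity were averaged per sequence and fitted with weighted Hill fits to give Kd, retaining only fits whose variance stayed under 1,000,000.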
row,Variant,Kd [nM]
1,CCCGACGACUGCCGAGCGAGAUUACGCUUGAGCGCCCCACUGAGGAUGCCGACGGGCGAUUGGGGCACGG [A4G C51G],4.36
2,CCCGACGACUGCCGAGCGAGAUUACGCUUGAGCGCCCCACUGAGGAUGCCUACGGGCGAUUGGGGCACGG [A4G C51U],7.58
3,CCCGACGACUGCCGAGCGAGAUUACGCUUGAGCGCCCCACUGAGGAUGCCAACGGGCGAUUGGGGCACGG [A4G C51A],9.97
4,CCCGACGACUGCCGAGCGAGAUUACGCUUGAGCGCCCCACUGAGGAUGUCCACGGGCGAUUGGGGCACGG [A4G C49U],20.8
5,CCCGACGACUGCCGAGCGAGAUUACGCUUGAGCGACCCACUGAGGAUGCCCACGGGCGAUUGGGGCACGG [A4G C35A],9.55
6,CCCGACGACUGCCGAGCGAGAUUACGCUUGAGCGUCCCACUGAGGAUGCCCACGGGCGAUUGGGGCACGG [A4G C35U],13.5
7,CCCGACUACUGCCGAGCGAGAUUACGCUUGAGCGCCCCACUGAGGAUGCCCACGGGCGAUUGGGGCACGG [A4G G7U],6.07
8,CCCGACCACUGCCGAGCGAGAUUACGCUUGAGCGCCCCACUGAGGAUGCCCACGGGCGAUUGGGGCACGG [A4G G7C],7.38
9,CCCGACAACUGCCGAGCGAGAUUACGCUUGAGCGCCCCACUGAGGAUGCCCACGGGCGAUUGGGGCACGG [A4G G7A],6.95
10,CCCGACGACUGCCGAGCGAGAUUACGCUUGAGCGCCCCACUGAGGAUGCGCACGGGCGAUUGGGGCACGG [A4G C50G],10.4
11,CCCGACGACUGCCGAGCGAGAUUACGCUUGAGCGCCCCACUGAGGAUGCUCACGGGCGAUUGGGGCACGG [A4G C50U],14.2
12,CCCGACGACUGCCGAGCGAGAUUACGCUUGAGCGCCCCACUGAGGAUGCACACGGGCGAUUGGGGCACGG [A4G C50A],17.7
13,CCCGACGACUGCCGAGCGAGAUUACGUUUGAGCGCCCCACUGAGGAUGCCCACGGGCGAUUGGGGCACGG [A4G C27U],4.47
14,CCCGACGACUGCCGAGCGAGAUUACGGUUGAGCGCCCCACUGAGGAUGCCCACGGGCGAUUGGGGCACGG [A4G C27G],5.73
15,CCCGACGACUACCGAGCGAGAUUACGCUUGAGCGCCCCACUGAGGAUGCCCACGGGCGAUUGGGGCACGG [A4G G11A],6.4
16,CCCGACGACUUCCGAGCGAGAUUACGCUUGAGCGCCCCACUGAGGAUGCCCACGGGCGAUUGGGGCACGG [A4G G11U],6.46
17,CCCGACGACUGCCGAGCGAGAUUACGCUUGAGCGCCCCAGUGAGGAUGCCCACGGGCGAUUGGGGCACGG [A4G C40G],6.29
18,CCCGACGACUGCCGAGCGAGAUUACGCUUGAGCGCCCCAUUGAGGAUGCCCACGGGCGAUUGGGGCACGG [A4G C40U],64.8
19,CCCGACGACUGCCGAGCGAGAUUACGCUUGAGCGCGCCACUGAGGAUGCCCACGGGCGAUUGGGGCACGG [A4G C36G],10.4
20,CCCGACGACUGCCGAGCGAGAUUACGCUUGAGCGCUCCACUGAGGAUGCCCACGGGCGAUUGGGGCACGG [A4G C36U],7.32

row,Variant,Kd [nM]
1,CCCGACGACUGCCGAGCGAGAUUACGCUUGAGCGCACCACUGAGGAUGCCCACGGGCGAUUGGGGCACGG [A4G C36A],7.98
2,CCCGACGACUGCCGAGCGAGAUUACGCUUGAGUGCCCCACUGAGGAUGCCCACGGGCGAUUGGGGCACGG [A4G C33U],5.81
3,CCCGACGACUGCCGAGCGAGAUUACGCUUGAGGGCCCCACUGAGGAUGCCCACGGGCGAUUGGGGCACGG [A4G C33G],5.81
4,CCCGACGACUGCCGAGCGAGAUUACGCUUGAGAGCCCCACUGAGGAUGCCCACGGGCGAUUGGGGCACGG [A4G C33A],5.4
5,CCCGACGACUGCCGAGCGAGAUUACGCUUGAGCGCCCCACUGAGGAUGCCCACGGGCGAUUGGGGUACGG [A4G C66U],5.13
6,CCCGACGACUGCCGAGCGAGAUUACGCUUGAGCGCCCCACUGAGGAUGCCCACGGGCGAUUGGGGGACGG [A4G C66G],5.69
7,CCCGACGACUGCCGAGCGAGAUUACGCUUGAGCGCCCAACUGAGGAUGCCCACGGGCGAUUGGGGCACGG [A4G C38A],44.4
8,CCCGACGACUGCCGAGCGAGAUUACGCUUGAGCGCCCUACUGAGGAUGCCCACGGGCGAUUGGGGCACGG [A4G C38U],8.59
9,CCCGACGACUGCCUAGCGAGAUUACGCUUGAGCGCCCCACUGAGGAUGCCCACGGGCGAUUGGGGCACGG [A4G G14U],6.38
10,CCCGACGACUGCCAAGCGAGAUUACGCUUGAGCGCCCCACUGAGGAUGCCCACGGGCGAUUGGGGCACGG [A4G G14A],5.98
11,CCCGACGACUGCCGAGCGAGAUUACGCUUGAGCGCCCCACUGAGGAUGCCCACGGGGGAUUGGGGCACGG [A4G C57G],7.07
12,CCCGACGACUGCCGAGCGAGAUUACGCUUGAGCGCCCCACUGAGGAUGCCCACGGGUGAUUGGGGCACGG [A4G C57U],5.88
13,CCCGACGACUGCCGAACGAGAUUACGCUUGAGCGCCCCACUGAGGAUGCCCACGGGCGAUUGGGGCACGG [A4G G16A],6.14
14,CCCGACGACUGCCGAGCGAGAUUACGCUUGAGCGCCACACUGAGGAUGCCCACGGGCGAUUGGGGCACGG [A4G C37A],12.3
15,CCCGACGACUGCCGAGCGAGAUUACGCUUGAGCGCCGCACUGAGGAUGCCCACGGGCGAUUGGGGCACGG [A4G C37G],6.99
16,CCCGACGACUGCCGAGCGAGAUUACGCUUGAGCGCCUCACUGAGGAUGCCCACGGGCGAUUGGGGCACGG [A4G C37U],13.2
17,CCCGACGACUGCCGAGCGAGAUUACGCUUGAGCGCCCCACUGAGGAUGCCCAAGGGCGAUUGGGGCACGG [A4G C53A],6.64
18,CCCGACGACUGCCGAGCGAGAUUACGCUUGAGCGCCCCACUGAGGAUGCCCAGGGGCGAUUGGGGCACGG [A4G C53G],7.58
19,CCCGACGACUGCCGAGCGAGAUUACGCUUGAGCGCCCCACUGAGGAUGCCCAUGGGCGAUUGGGGCACGG [A4G C53U],3.85
